Eleven compounds from ChEMBL document CHEMBL1153939, “Novel antagonists of serotonin-4 receptors: synthesis and biological evaluation of pyrrolothienopyrazines” (Bioorg Med Chem, 2009) can be followed below.

Data set [1] has as its system Mus musculus. Description: Acute toxicity in NMRI mouse assessed as behavioral changes at 25 mg/kg, ip by CNS activity test. In kind it is organism-based, Central nervous system. Conditions: in vivo. The arrangement: dose 25 mg/kg, route intraperitoneal. The procedure, abridged:
(§1)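 Male NMRI mice (20–24 g) given ip drug in saline (10 mL/kg), groups of 4. Behavioural and neurological changes scored against controls by a standardized observation technique at 30 min, 3 h and 24 h post-dose. Approximate LD50 derived from deaths counted at 24 h.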

The target of data set [2] is 5-hydroxytryptamine receptor 6 (Homo sapiens, UniProt P50406). In words: Displacement of [3H]LSD form human recombinant 5HT6 receptor. The gist of the method: (§2)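 Membranes from sf9 cells expressing human 5-HT6 (14 µg/mL) or 5-HT7 (38 µg/mL) incubated 90 min at 27 °C with 2 nM [3H]LSD in 50 mM Tris-HCl containing 10 mM MgSO4 and 0.5 mM EDTA. Nonspecific binding defined with clozapine (10 and 250 µM).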
Background: Displacement assays read how much labelled ligand stays bound in the presence of the test substance.

Data set [3] deals with 5-hydroxytryptamine receptor 4 (Cavia porcellus) (UniProt O70528). In words: Displacement of [3H]GR-113808 from 5HT4 receptor in guinea pig striatum membrane at 10 nM. The class given is cell membranes. The procedure, abridged: (§3)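 Guinea pig membranes (15 µg protein/mL) incubated 30 min at 37 °C with 0.6 nM [3H]GR113808 in 50 mM HEPES, pH 7.4, with fixed test concentrations. Nonspecific binding defined with 10 µM serotonin.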

Data set [4] deals with 5-hydroxytryptamine receptor 2B (Homo sapiens, UniProt P41595). In words: Displacement of [3H]mesulergine from human recombinant 5HT2B receptor.
Data set [5] addresses T1, 5-hydroxytryptamine receptor 1A (Homo sapiens, UniProt P08908).
T1 sequence (P08908 whole entry): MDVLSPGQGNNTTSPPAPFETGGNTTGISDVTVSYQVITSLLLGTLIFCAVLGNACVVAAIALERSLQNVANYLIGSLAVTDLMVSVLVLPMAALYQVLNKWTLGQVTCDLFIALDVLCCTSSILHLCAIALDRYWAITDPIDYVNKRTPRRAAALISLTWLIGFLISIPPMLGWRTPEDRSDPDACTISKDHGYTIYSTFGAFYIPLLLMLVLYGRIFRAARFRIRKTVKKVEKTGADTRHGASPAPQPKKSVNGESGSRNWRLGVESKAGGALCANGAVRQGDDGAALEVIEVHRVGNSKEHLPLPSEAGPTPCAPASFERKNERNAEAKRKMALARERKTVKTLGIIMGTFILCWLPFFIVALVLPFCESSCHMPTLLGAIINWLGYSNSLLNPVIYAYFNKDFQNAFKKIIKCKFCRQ
In words: Displacement of [3H]8OH-DPAT from human recombinant 5HT1A receptor.

For data set [6], the target named is T2, 5-hydroxytryptamine receptor 3A (Homo sapiens, UniProt P46098).
T2 sequence (P46098 whole entry): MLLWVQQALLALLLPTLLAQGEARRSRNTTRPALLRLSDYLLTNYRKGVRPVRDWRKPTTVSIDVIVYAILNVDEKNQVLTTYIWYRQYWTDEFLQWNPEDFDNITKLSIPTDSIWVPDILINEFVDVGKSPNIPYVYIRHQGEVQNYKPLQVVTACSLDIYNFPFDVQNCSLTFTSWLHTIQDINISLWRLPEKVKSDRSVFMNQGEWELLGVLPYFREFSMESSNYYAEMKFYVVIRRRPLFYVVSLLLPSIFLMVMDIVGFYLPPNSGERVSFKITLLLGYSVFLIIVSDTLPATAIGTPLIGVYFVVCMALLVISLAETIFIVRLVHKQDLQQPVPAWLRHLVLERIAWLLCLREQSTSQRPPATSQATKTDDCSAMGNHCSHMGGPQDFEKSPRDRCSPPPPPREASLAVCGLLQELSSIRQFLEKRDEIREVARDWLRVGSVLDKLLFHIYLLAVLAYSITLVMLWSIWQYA
In words: Displacement of [3H]granisetron from human recombinant 5HT3 receptor.

Data set [7] addresses 5-hydroxytryptamine receptor 4 (Cavia porcellus) (UniProt O70528). In words: Displacement of [3H]GR-113808 from 5HT4 receptor in guinea pig striatum membrane at 1 uM. In kind it is cell membranes. The procedure, abridged: as §3
In data set [8] the target is 5-hydroxytryptamine receptor 2A (Homo sapiens, UniProt P28223). Description: Displacement of [3H]ketanserin form human recombinant 5HT2A receptor.
Data set [9] has as its target T3, 5-hydroxytryptamine receptor 2C (Homo sapiens, UniProt P28335).
T3 sequence (P28335 whole entry): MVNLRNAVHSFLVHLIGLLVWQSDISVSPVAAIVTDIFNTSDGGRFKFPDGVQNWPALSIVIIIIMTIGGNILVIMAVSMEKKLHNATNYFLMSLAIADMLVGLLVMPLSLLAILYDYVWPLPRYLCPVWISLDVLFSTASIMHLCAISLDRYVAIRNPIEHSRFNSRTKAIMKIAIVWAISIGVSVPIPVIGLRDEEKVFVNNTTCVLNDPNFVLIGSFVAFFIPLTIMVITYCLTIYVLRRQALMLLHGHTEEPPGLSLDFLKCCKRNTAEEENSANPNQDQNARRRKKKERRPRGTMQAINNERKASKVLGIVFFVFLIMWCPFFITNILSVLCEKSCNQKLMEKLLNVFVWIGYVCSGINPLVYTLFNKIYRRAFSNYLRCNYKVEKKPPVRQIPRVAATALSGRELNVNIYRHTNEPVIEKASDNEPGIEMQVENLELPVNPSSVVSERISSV
In words: Displacement of [3H]mesulergine from human recombinant 5HT2C receptor.

The target in data set [10] is 5-hydroxytryptamine receptor 4 (Cavia porcellus, UniProt O70528). In words: Displacement of [3H]GR-113808 from 5HT4 receptor in guinea pig striatum membrane. The class given is cell membranes. The gist of the method:
as §3

The target in data set [11] is 5-hydroxytryptamine receptor 7 (Homo sapiens, UniProt P34969). Description: Displacement of [3H]LSD form human recombinant 5HT7 receptor. The gist of the method:
as §2

In data set [12] the test system is Mus musculus. Description: Analgesic activity in NMRI mouse assessed as reaction time taken to lick fore paw at 8 mg/kg, ip after 15 mins of administration by hot plate test. The class given is functional. The conditions noted are these: route intraperitoneal. The gist of the method: (§4)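 Hot plate at 55 °C, male NMRI mice (20–24 g), groups of 10. Drug given ip in saline (10 mL/kg). Baseline latency to forepaw licking taken twice before dosing, and mice had to respond within 4–12 s. Latency read at 15 and 30 min after injection, with a 30 s cutoff. Data as mean ± SEM, ANOVA plus Fisher PLSD.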
A general note: In hot-plate and tail-flick tests a longer latency is read as antinociception.

In data set [13] the test system is Mus musculus. Description: Analgesic activity in NMRI mouse assessed as reaction time taken to lick fore paw at 8 mg/kg, ip after 30 mins of administration by hot plate test. In kind it is functional. Conditions: route intraperitoneal. The gist of the method: as §4
The subject of data set [14] is Mus musculus. In words: Antinociceptive activity against acetic acid-induced writhing in NMRI mouse assessed as number of stretches at 5 mg/kg, ip by writhing test. In kind it is functional. Conditions: route intraperitoneal. The procedure, abridged: (§5)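 Groups of 8 male NMRI mice (20–24 g). Compound or reference given ip in saline (10 mL/kg) 15 min before ip 0.6% aqueous acetic acid (10 mL/kg). Stretches (back arching, pelvic rotation, hind-limb extension) counted over 10 min, beginning 10 min after acid. ANOVA + Fisher PLSD versus control.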

In data set [15] the test system is Mus musculus. In words: Antinociceptive activity against acetic acid-induced writhing in NMRI mouse assessed as number of stretches at 1 mg/kg, ip by writhing test. The class given is functional. The conditions noted are these: route intraperitoneal. The procedure, abridged: as §5
In data set [16] the test system is Mus musculus. In words: Antinociceptive activity against acetic acid-induced writhing in NMRI mouse assessed as number of stretches at 0.1 mg/kg, ip by writhing test. In kind it is functional. The conditions noted are these: route intraperitoneal. The procedure, abridged: as §5
For data set [17], the system named is Mus musculus. In words: Antinociceptive activity against acetic acid-induced writhing in NMRI mouse assessed as number of stretches at 0.01 mg/kg, ip by writhing test. The class given is functional. Conditions: route intraperitoneal. The procedure, abridged: as §5
(In general: Writhing tests count abdominal constrictions after an irritant is injected.)

The subject of data set [18] is Mus musculus. In words: Antinociceptive activity against acetic acid-induced writhing in NMRI mouse assessed as number of stretches at 30 mg/kg, ip by writhing test. In kind it is functional. The conditions noted are these: route intraperitoneal. The gist of the method: as §5
In data set [19] the test system is Mus musculus. Description: Acute toxicity in NMRI mouse assessed as behavioral changes at 5 mg/kg, ip by CNS activity test. In kind it is organism-based, Central nervous system. Conditions: in vivo. The arrangement: dose 5 mg/kg, route intraperitoneal. The procedure, abridged: as §1
Data set [20] concerns Mus musculus. In words: Inhibition of scopolamine-induced immediate working memory deficit in NMRI mouse at 1 mg/kg, ip by Y-maze test relative to control. The conditions noted are these: route intraperitoneal. In kind it is functional. The arrangement: scale not given: the % may be the effect or the level left. The procedure, abridged: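 Spontaneous alternation in male NMRI mice. Scopolamine 1 mg/kg ip in saline induces the working-memory deficit; groups are saline+saline, saline+scopolamine, drug+saline and drug+scopolamine. Alternation % = actual alternations/(total arm entries − 2) × 100. ANOVA plus Fisher PLSD, p<0.05.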

The target in data set [21] is T2, 5-hydroxytryptamine receptor 3A. Description: Binding affinity at 5HT3 receptor.
Data set [22] addresses 5-hydroxytryptamine receptor 4 (Homo sapiens, UniProt Q13639). Description: Binding affinity at 5HT4 receptor.
Data set [23] addresses T2, 5-hydroxytryptamine receptor 3A. Description: Displacement of [3H]granisetron form 5HT3 receptor in hybrid […] cells. In kind it is cell-based. The gist of the method: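 NG108-15 cell membranes (0.5 mg protein/mL) incubated 60 min at 25 °C with 1 nM [3H]granisetron in 50 mM Tris-HCl, pH 7.4, plus 25 mM NaCl. Percent inhibition measured at 10^-6 and 10^-7 M; for some compounds Ki calculated from 8–10-point inhibition curves (Ki ± SEM).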

For orientation: IC50 means the point on the concentration scale where inhibition reaches its midpoint. As usually defined, the inhibition is the change of the read-out against control, counted positive when it falls. One may read the Ki as a measure of affinity in units of concentration, obtained from inhibition or displacement.

Some results are limits rather than exact numbers.

Sequence of 5-hydroxytryptamine receptor 4 (Cavia porcellus) (O70528 whole entry): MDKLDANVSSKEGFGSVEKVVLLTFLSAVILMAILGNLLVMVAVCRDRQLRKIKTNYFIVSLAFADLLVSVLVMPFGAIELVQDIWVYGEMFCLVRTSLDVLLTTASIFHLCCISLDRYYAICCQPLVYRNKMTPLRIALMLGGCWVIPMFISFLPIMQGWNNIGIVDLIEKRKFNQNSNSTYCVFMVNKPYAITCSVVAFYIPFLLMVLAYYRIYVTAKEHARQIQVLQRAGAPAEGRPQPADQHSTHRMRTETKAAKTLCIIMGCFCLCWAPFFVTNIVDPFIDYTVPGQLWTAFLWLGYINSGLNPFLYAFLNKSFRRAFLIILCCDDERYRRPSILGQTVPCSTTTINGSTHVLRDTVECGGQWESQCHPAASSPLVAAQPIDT
Sequence of 5-hydroxytryptamine receptor 4 (Cavia porcellus, UniProt O70528) (O70528 whole entry): as above
Sequence of 5-hydroxytryptamine receptor 6 (P50406 whole entry): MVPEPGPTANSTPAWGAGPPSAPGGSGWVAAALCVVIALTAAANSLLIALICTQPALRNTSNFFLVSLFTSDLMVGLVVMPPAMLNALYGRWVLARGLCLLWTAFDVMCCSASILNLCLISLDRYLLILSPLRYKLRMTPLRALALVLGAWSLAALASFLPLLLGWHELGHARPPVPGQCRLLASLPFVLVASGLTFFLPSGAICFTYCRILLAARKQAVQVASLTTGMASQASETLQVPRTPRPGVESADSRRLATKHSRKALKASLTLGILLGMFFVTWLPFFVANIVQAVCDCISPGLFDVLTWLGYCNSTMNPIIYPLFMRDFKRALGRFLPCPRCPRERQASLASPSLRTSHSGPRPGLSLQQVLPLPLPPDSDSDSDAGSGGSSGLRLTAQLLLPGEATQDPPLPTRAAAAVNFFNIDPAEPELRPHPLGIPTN
Sequence of 5-hydroxytryptamine receptor 7 (P34969 whole entry): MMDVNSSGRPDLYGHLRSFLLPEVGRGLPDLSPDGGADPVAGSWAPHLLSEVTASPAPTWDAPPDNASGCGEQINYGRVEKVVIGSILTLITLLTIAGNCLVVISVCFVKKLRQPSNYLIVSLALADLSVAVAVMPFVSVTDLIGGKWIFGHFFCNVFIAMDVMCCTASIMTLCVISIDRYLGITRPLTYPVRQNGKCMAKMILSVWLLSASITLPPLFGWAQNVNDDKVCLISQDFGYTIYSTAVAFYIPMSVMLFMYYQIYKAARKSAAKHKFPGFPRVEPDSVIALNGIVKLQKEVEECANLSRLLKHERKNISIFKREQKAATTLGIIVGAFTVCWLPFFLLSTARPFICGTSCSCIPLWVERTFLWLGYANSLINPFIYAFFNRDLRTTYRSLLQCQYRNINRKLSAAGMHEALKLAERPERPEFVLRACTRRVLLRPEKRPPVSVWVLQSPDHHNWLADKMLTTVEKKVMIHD
Sequence of 5-hydroxytryptamine receptor 2A (P28223 whole entry): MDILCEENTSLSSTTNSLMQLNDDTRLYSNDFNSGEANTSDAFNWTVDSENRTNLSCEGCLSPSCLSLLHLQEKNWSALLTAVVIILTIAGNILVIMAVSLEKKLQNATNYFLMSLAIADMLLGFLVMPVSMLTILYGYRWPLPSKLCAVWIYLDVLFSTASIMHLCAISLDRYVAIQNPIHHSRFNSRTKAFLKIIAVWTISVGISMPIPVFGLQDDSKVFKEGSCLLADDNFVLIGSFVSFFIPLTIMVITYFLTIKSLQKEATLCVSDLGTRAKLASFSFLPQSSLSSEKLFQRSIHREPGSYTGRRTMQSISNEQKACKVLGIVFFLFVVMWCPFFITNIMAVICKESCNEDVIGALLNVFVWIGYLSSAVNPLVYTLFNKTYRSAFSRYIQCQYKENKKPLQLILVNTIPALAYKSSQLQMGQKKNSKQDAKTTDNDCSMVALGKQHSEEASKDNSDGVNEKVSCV
Sequence of 5-hydroxytryptamine receptor 2B (P41595 whole entry): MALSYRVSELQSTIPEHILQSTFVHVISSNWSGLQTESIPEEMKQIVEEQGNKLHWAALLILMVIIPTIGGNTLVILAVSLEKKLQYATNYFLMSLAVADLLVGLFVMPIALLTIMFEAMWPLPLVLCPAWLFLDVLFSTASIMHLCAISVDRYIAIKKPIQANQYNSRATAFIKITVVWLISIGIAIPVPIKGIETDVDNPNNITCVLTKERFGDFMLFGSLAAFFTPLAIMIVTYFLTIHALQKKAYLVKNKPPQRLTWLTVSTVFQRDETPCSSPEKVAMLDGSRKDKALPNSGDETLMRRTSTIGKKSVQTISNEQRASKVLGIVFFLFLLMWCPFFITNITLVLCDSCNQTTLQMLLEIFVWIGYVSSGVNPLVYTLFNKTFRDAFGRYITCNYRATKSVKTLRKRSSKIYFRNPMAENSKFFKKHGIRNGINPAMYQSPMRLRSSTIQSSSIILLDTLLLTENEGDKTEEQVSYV
Sequence of 5-hydroxytryptamine receptor 4 (Homo sapiens, UniProt Q13639) (Q13639 whole entry): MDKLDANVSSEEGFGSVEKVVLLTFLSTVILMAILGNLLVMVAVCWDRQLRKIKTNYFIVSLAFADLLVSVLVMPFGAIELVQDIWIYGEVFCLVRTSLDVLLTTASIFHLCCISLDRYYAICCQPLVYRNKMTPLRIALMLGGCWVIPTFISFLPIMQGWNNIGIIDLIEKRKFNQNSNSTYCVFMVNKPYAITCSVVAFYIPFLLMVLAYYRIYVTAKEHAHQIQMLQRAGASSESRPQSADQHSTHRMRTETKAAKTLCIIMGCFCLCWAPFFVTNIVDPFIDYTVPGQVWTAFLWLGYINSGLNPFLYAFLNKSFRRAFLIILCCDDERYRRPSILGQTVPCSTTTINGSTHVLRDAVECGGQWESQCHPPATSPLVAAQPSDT

Turning to `COC(=O)C(c1ccccc1)C1CCCCN1` (configuration not stated) [METHYLPHENIDATE], in the data set on Mus musculus [1], the Activity entry is reported as “Toxic”.

In the case of `CCN1CCC(COc2nc3ccsc3n3cccc23)CC1`, the IC50 in data set [2] is > 10000 nM; in data set [4] it was 9.77 nM; in data set [5], > 100000 nM; in [6], > 1000 nM; in [8], 8130 nM; in data set [9], 5620 nM. Besides, the IC50 in data set [11] was > 1000 nM. Moreover, the inhibition in [3] amounted to 42%; in data set [7] it was 84%. In data set [10], this compound gave an inhibition constant (Ki) of 19.1 nM.

As to `CN1CC[C@]23c4c5ccc(O)c4O[C@H]2[C@@H](O)C=C[C@H]3[C@H]1C5` [MORPHINE], the Time is 30 s in the data set on Mus musculus [12] and 26 s in the data set on Mus musculus [13].

As for `CN1C(C(=O)Nc2ccccn2)=C(O)c2ccccc2S1(=O)=O` [PIROXICAM], the Activity in the data set on Mus musculus [14] stood at 2.2.

`COc1[nH]c2ccc(F)cc2c1C(=O)OCC1CCN(CCNS(C)(=O)=O)CC1`: the Activity in the data set on Mus musculus [15] was 12.9; in the data set with Mus musculus [16], 13.2; with Mus musculus [17], 19.1.

As to `CC(=O)Oc1ccccc1C(=O)O` [ASPIRIN], the Activity in the data set on Mus musculus [18] is on record as 8.3.

As to `OCCN1CCN(CCCN2c3ccccc3Sc3ccc(Cl)cc32)CC1` [PERPHENAZINE], the Activity entry in the data set on Mus musculus [19] is on record as “Toxic”.

`COC(=O)C1=CCCN(C)C1` [ARECOLINE] came in with an Activity in the data set on Mus musculus [20] of 64%.

For `Cn1cc(C(=O)OCC2CCN(CCNS(C)(=O)=O)CC2)c2ccccc21`, the Ki in data set [21] is > 10000 nM; in data set [22], 0.158 nM. The results for the Activity with Mus musculus [15], with Mus musculus [16] and with Mus musculus [17] were 14.3, 14.8 and 21.1, respectively.

`CCCCN1CCC(COc2nc3ccsc3n3cccc23)CC1`: the IC50 was > 10000 nM in [2]; 52.5 nM in [4]; 5250 nM in [5]; > 10000 nM in data set [6]; 166 nM in [8]; 29500 nM in [9]. For the same compound, the IC50 in [11] was > 1000 nM. For the same compound, the inhibition in [3] worked out at 31%; in data set [7], 100%. Further, the Ki in data set [10] is 20.9 nM.

On to `c1ccc(CN2CCN(c3nc4ccsc4n4cccc34)CC2)cc1`, for which the IC50 in data set [23] was 1.41 nM; in data set [10], > 10000 nM.
